These results are taken from ChEMBL document CHEMBL5360619.

Assay [1] deals with Mycobacterium tuberculosis. Nature of the assay: Antimycobacterial activity against Mycobacterium tuberculosis Erdman harboring frameshift mutation in KatG at amino acid 6 assessed as reduction in colony forming units at 1 uM incubated for 13 days. Conditions: time 13.0 day. The format is functional, organism-based. The method, boiled down: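 katG frameshift mutant grown to log phase in Sauton's medium, diluted to 5 × 10^7 CFU/mL, given 1 μM compound (imidazole salt in DMSO); IMD/DMSO vehicle controls. Incubated rolling at 37 °C. After 13 days, serial dilutions plated on 7H11 agar with ADC for CFU. Two experiments, each in duplicate; one-way ANOVA with Tukey's correction.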

Assay [2] concerns Mycobacterium tuberculosis. Nature of the assay: Reversal of isoniazid resistance in Mycobacterium tuberculosis Erdman harboring frameshift mutation in KatG at amino acid 6 assessed as reduction in surviving bacteria by measuring reduction in colony forming units at 1 uM incubated for 13 days. The format is functional, organism-based. The conditions noted are these: time 13.0 day.

In assay [3] the test system is Mycobacterium tuberculosis. Briefly: Antimycobacterial activity against Mycobacterium tuberculosis Erdman harboring frameshift mutation in KatG at amino acid 6 assessed as reduction in colony forming units at […] incubated for 13 days (reference value: 9.07 x 10^9 CFU/mL). The assay is classed as functional. The conditions noted are these: dose 2.5 µg/ml; time 13 day.

The structures appear in SMILES notation. Calls of active or inactive are those of the source. No cut-off for these calls is given here.

Regarding `O=C(O)C1CSc2c(C3CC3)c(-c3cc(-c4ccc5ccccc5c4)no3)cc(=O)n21.c1c[nH]cn1` (racemic), the result in assay [1] was inactive. Besides, the result in assay [2] was Active.
With `O=C(O)C1CSc2c(C3CC3)c(Cc3cccc4ccccc34)cc(=O)n21.c1c[nH]cn1` (racemic), the result in assay [1] and in assay [2] was inactive.
Turning to `NNC(=O)c1ccncc1` [ISONIAZID], the Activity in assay [3] was 8.09 10^8CFU/ml.
